# Laboratory results taken from ChEMBL document CHEMBL2331224 (J Med Chem, 2013).
# Assays:
# [1] = target: T1, Retinoic acid receptor RXR-alpha (Homo sapiens) (UniProt P19793); assay: Transactivation of RXRalpha (unknown origin) expressed in COS1 cells at 0.1 uM after 18 hrs by luciferase reporter gene assay relative to bexarotene; format: cell-based; details: COS-1
# T1 sequence (whole entry): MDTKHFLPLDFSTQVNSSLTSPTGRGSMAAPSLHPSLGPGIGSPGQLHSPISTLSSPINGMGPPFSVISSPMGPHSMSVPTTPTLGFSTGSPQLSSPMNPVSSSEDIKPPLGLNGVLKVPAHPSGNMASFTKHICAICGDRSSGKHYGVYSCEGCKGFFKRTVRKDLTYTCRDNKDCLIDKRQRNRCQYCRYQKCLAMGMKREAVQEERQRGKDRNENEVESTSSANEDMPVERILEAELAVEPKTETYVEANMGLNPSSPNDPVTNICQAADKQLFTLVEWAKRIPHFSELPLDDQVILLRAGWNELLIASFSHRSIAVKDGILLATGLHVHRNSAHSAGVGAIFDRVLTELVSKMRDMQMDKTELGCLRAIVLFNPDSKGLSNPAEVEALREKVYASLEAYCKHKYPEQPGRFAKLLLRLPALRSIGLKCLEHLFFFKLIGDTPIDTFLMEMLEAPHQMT
# Method in brief: (§1)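 COS-1 cells in DMEM with 10% FBS at 37 °C, 5% CO2, transfected with RXRα, an RXR-response-element luciferase reporter and a SEAP background vector. Cells were seeded at about 2.0 × 10⁴ per well with compound (DMSO below 1%) for 18 h. Luciferase was normalized to SEAP and expressed relative to 1 μM reference RXR full agonist as 100%. EC50 came from full dose-response curves. Triplicates, at least three experiments.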
# [2] = target: T1, Retinoic acid receptor RXR-alpha (Homo sapiens); assay: Transactivation of RXRalpha (unknown origin) expressed in COS1 cells at 1 uM after 18 hrs by luciferase reporter gene assay relative to bexarotene; format: cell-based; details: COS-1; method in brief: as §1
# [3] = target: T1, Retinoic acid receptor RXR-alpha (Homo sapiens); assay: Transactivation of RXRalpha (unknown origin) expressed in COS1 cells at 10 uM after 18 hrs by luciferase reporter gene assay relative to bexarotene; format: cell-based; details: COS-1; method in brief: as §1
# Mus musculus [4] = assay: Toxicity in ICR mouse assessed as change in renal function parameters at 30 mg/kg/day, po for 7 days; format: organism-based; design: route oral; details: in vivo, 168 h
# Method in brief: (§2)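 Male ICR mice, 6−7 weeks old, four per cage, grouped by body weight. Oral 30 mg/kg or vehicle (1% ethanol/0.5% CMC in water, 10 mL/kg) once daily for 7 days, body weight recorded daily. After overnight fasting, mice were weighed under ether, and liver was removed and weighed. Serum was analysed on a dry-chemistry analyser for TG, TCHO, ALP, CRE, BUN and other markers. n = 7−23, ANOVA.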
# Mus musculus [5] = assay: Toxicity in ICR mouse assessed as increase in blood triglyceride level at 30 mg/kg/day, po for 7 days; format: organism-based; design: route oral; details: in vivo, 168 h; method in brief: as §2
# Mus musculus [6] = assay: Toxicity in ICR mouse assessed as weight gain at 30 mg/kg/day, po for 7 days relative to control; format: organism-based; design: route oral; details: in vivo, 168 h; method in brief: as §2
# [7] = target: T1, Retinoic acid receptor RXR-alpha (Homo sapiens); assay: Partial agonist activity at RXRalpha (unknown origin) expressed in COS1 cells after 18 hrs by luciferase reporter gene assay relative to bexarotene; format: cell-based; details: COS-1; method in brief: as §1
# [8] = target: T2, Retinoic acid receptor RXR-alpha (Homo sapiens, UniProt P19793); assay: Partial agonist activity at RXRalpha (unknown origin) expressed in COS1 cells after 18 hrs by luciferase reporter gene assay; format: cell-based, COS-1; method in brief: as §1
# T2 sequence (P19793 whole entry): T1 sequence (whole entry)
# Mus musculus [9] = assay: Toxicity against KKAy mouse assessed as creatinine level at 10 mg/kg/day, po for 14 days (reference value: 0.2 mg/dl); format: organism-based; design: route oral; details: in vivo, 336 h
# Mus musculus [10] = assay: Toxicity against KKAy mouse assessed as total cholesterol level at 10 mg/kg/day, po for 14 days (reference value: 153.2 +/- 11.1 mg/dL); format: organism-based; design: route oral; details: in vivo, 336 h
# Mus musculus [11] = assay: Toxicity against KKAy mouse assessed as plasma triglyceride level at 10 mg/kg/day, po for 14 days (reference value: 122.4 +/- 11.0 mg/dL); format: organism-based; design: route oral; details: in vivo, 336 h
# Mus musculus [12] = assay: Toxicity against KKAy mouse assessed as blood urea nitrogen level at 10 mg/kg/day, po for 14 days (reference value: 21.9 +/- 1.1 mg/dL); format: organism-based; design: route oral; details: in vivo, 336 h
# Mus musculus [13] = assay: Toxicity against KKAy mouse assessed as plasma ALP level at 10 mg/kg/day, po for 14 days (reference value: 358.2 +/- 43.1 IU); format: organism-based; design: route oral; details: in vivo, 336 h
# Mus musculus [14] = assay: Toxicity against KKAy mouse assessed as plasma gammaGTP level at 10 mg/kg/day, po for 14 days (reference value: 5.8 +/- 0.6 IU); format: organism-based; design: route oral; details: in vivo, 336 h
# Mus musculus [15] = assay: Toxicity against KKAy mouse assessed as plasma ALT level at 10 mg/kg/day, po for 14 days (reference value: 17.6 +/- 0.9 IU); format: organism-based; design: route oral; details: in vivo, 336 h
# Mus musculus [16] = assay: Toxicity against KKAy mouse assessed as plasma AST level at 10 mg/kg/day, po for 14 days (reference value: 49.6 +/- 2.3 IU); format: organism-based; design: route oral; details: in vivo, 336 h
Structure (SMILES),Efficacy [1] [%],Efficacy [2] [%],Efficacy [3] [%],Emax [7] [%],EC50 [8] [nM],further results
Cc1cc2c(cc1-n1c(=O)[nH]c3cc(C(=O)O)ccc31)C(C)(C)CCC2(C)C,< 5,< 5,22,,,
Cc1cc2c(cc1-n1c(C)nc3cc(C(=O)O)ccc31)C(C)(C)CCC2(C)C,28,70,80,94,367,Activity (Mus musculus [4]): Non-toxic; Activity (Mus musculus [5]): Non-toxic; Activity (Mus musculus [6]): Non-toxic
CCN(c1ccc2c(c1)C(C)(C)CCC2(C)C)c1ccc(C(=O)O)cn1,86,96,98,,3.8,Activity (Mus musculus [4]): Non-toxic; Activity (Mus musculus [5]): Non-toxic; Activity (Mus musculus [6]): Non-toxic
CCc1ccc(CCOc2ccc(CC3SC(=O)NC3=O)cc2)nc1 (centres undefined) [PIOGLITAZONE],,,,,,Activity (Mus musculus [9]): 0.2 mg/dL; Activity (Mus musculus [10]): 147.3 mg/dL; Activity (Mus musculus [11]): 124 mg/dL; Activity (Mus musculus [12]): 22.2 mg/dL; Activity (Mus musculus [13]): 395.7 IU; Activity (Mus musculus [14]): 7.3 IU; Activity (Mus musculus [15]): 21.3 IU; Activity (Mus musculus [16]): 45.3 IU
Cc1cc2c(cc1-n1c(N)nc3cc(C(=O)O)ccc31)C(C)(C)CCC2(C)C,< 5,35,96,103,155,
Cc1cc2c(cc1-n1c(=S)[nH]c3cc(C(=O)O)ccc31)C(C)(C)CCC2(C)C,< 5,< 5,37,,,
Cc1cc2c(cc1-n1cnc3cc(C(=O)O)ccc31)C(C)(C)CCC2(C)C,< 5,52,72,75,633,
Cc1cc2c(cc1-n1ccc3cc(C(=O)O)ccc31)C(C)(C)CCC2(C)C,45,67,77,73,83,
